Measured values from ChEMBL document CHEMBL3352791, “Thioaryl naphthylmethanone oxime ether analogs as novel anticancer agents” (J Med Chem, 2014).
The source made the active and inactive calls. The rule behind the calls is not given here.

Legend:
HeLa = assay: Antiproliferative activity against human HeLa cells after 24 hrs by MTT assay; assay type: functional, cell-based; settings: hela
MDA-MB-231 [1] = assay: Cell cycle arrest in human […] cells assessed as accumulation at S phase at 2.5 uM by propidium iodide staining by FACS analysis (reference value: 13.72%); assay type: functional
MCF7 [2] = assay: Cell cycle arrest in human […] cells assessed as accumulation at G2 phase at 5 uM by propidium iodide staining by FACS analysis (reference value: 10.96%); assay type: functional
[3] = target: Platelet-derived growth factor receptor beta (Homo sapiens) (UniProt P09619); assay: Inhibition of PDGFRbeta (unknown origin) at 10 uM
Procedure, shortened: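 Cell-free kinase profiling was run as a standard 33P-ATP-based in vitro kinase assay.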

[4] = target: Focal adhesion kinase 1 (Homo sapiens) (UniProt Q05397); assay: Inhibition of basal level FAK phosphorylation at Tyr397 in human MDA-MB-231 cells at 1 uM by ELISA; assay type: cell-based
[5] = target: ETS domain-containing protein Elk-1 (Homo sapiens) (UniProt P19419); assay: Inhibition of basal level ELK1 phosphorylation in human MDA-MB-231 cells at 1 uM by ELISA; assay type: cell-based
[6] = target: Epidermal growth factor receptor (Homo sapiens) (UniProt P00533); assay: Inhibition of EGF-induced EGFR phosphorylation at Tyr1148 in human MDA-MB-231 cells at 1 uM by ELISA; assay type: cell-based
[7] = target: RAC-alpha serine/threonine-protein kinase (Homo sapiens) (UniProt P31749); assay: Inhibition of basal level AKT phosphorylation in human MDA-MB-231 cells at 1 uM by ELISA; assay type: cell-based
MDA-MB-231 [8] = assay: Induction of apoptosis in human […] cells assessed as caspase 8 activation at 2.5 to 7.5 uM by Caspase-Glo assay; assay type: functional, cell-based
Procedure, shortened: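 Caspase-8, -9 and -3 activities measured with Caspase-Glo 8, 9 and 3 kits; mean ± SEM from three independent experiments.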

[9] = target: Epidermal growth factor receptor (Homo sapiens) (UniProt P00533); assay: Inhibition of EGF-induced EGFR phosphorylation at Tyr1068 in human MCF7 cells at 0.5 uM by ELISA; assay type: cell-based
[10] = target: Focal adhesion kinase 1 (Homo sapiens) (UniProt Q05397); assay: Inhibition of EGF-induced FAK phosphorylation at Tyr397 in human MDA-MB-231 cells at 1 uM by ELISA; assay type: cell-based
[11] = target: High affinity 3',5'-cyclic-AMP phosphodiesterase 7A (Homo sapiens) (UniProt Q13946); assay: Inhibition of PDE7A (unknown origin) activity at 1 to 10 uM
Procedure, shortened: (§1)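 Recombinant PDE isoform activity was read by fluorescence polarization. A binding reagent complexes with the nucleotide monophosphate that the phosphodiesterase generates from cAMP/cGMP, and this raises the polarization of the labelled substrate. Reference standards were PDE1A3 10µM IBMX, PDE2A3 1nM BAY 60-7550, PDE3CAT 1µM cilostazol, PDE4CAT rolipram, PDE5CAT 0.1µM sildenafil, PDE7A […], PDE8A1 10µM BRL-50481, PDE9A1 1µM SB 36216 and PDE11A1 dipyridamole.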

[12] = target: T1, Signal transducer and activator of transcription 1-alpha/beta (Homo sapiens) (UniProt P42224); assay: Inhibition of EGF-induced STAT1 phosphorylation in human MDA-MB-231 cells at 1 uM by ELISA; assay type: cell-based
T1 sequence (whole entry): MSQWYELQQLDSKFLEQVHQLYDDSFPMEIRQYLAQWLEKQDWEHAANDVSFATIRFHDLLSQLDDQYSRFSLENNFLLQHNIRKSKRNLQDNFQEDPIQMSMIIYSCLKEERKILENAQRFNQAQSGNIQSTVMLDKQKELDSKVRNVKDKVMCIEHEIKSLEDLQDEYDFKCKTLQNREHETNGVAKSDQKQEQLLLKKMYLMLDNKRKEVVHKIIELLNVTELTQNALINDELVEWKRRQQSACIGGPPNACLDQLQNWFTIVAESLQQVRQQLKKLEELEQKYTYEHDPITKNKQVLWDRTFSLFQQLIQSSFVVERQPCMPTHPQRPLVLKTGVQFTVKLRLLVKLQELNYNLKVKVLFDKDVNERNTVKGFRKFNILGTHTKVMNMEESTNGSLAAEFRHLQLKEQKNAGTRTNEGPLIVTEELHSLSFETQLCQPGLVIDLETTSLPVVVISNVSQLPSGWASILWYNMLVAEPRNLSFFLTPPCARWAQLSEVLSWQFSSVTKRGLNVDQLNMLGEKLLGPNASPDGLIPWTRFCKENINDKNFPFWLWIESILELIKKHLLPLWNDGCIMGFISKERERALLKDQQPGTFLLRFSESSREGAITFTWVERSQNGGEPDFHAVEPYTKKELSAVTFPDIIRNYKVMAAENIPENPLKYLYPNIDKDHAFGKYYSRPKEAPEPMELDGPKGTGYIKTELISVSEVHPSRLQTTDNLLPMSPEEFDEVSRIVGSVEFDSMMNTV

MCF7 [13] = assay: Antiproliferative activity against human […] cells at 2.5 to 7.5 uM by annexin V-FITC/propidium iodide staining-based flow cytometric analysis; assay type: functional, cell-based
[14] = target: Mitogen-activated protein kinase; ERK1/ERK2 (Homo sapiens) (UniProt P27361+P28482); assay: Inhibition of basal level ERK1/2 phosphorylation in human MDA-MB-231 cells at 1 uM by ELISA; assay type: cell-based
MCF7 [15] = assay: Antitumor activity against human MCF7 cells xenografted in NIH-3 mouse assessed as large area of stroma/deletion of epithelial cells at 16 mg/kg, po for 25 days; assay type: functional, organism-based; set-up: dose 16 mg/kg
[16] = target: Dual specificity calcium/calmodulin-dependent 3',5'-cyclic nucleotide phosphodiesterase 1A (Homo sapiens) (UniProt P54750); assay: Inhibition of PDE1A3 (unknown origin) activity at 1 to 10 uM; procedure, shortened: as §1
[17] = target: Phosphodiesterase 4 (Homo sapiens) (UniProt P27815+Q08499+Q07343+Q08493); assay: Inhibition of PDE4 CAT (unknown origin) activity at 1 to 10 uM; assay type: protein assay; procedure, shortened: as §1
MDA-MB-231 [18] = assay: Cytotoxicity against human […] cells assessed as cell viability at 5 uM by MTT assay in presence of z-LEHD-FMK caspase-9 inhibitor; assay type: functional, cell-based
Procedure, shortened: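 Cells seeded 1×10^4/well in DMEM with 10% FBS, adhered overnight, serum-starved 4 h; pre-incubated 2 h with Z-IETD-FMK or Z-LEHD-FMK (10µM each), then 5μM compound for a further 24 h; viability by MTT.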

MDA-MB-231 [19] = assay: Antiinvasion activity in human MDA-MB-231 cells assessed as inhibition of EGF-induced cell invaded to matrigel coated invasion chamber at 1 uM after 24 hrs by Transwell invasion assay; assay type: functional, cell-based
Procedure, shortened: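 Transwell matrigel invasion (8 µm pore): cells at 1x10^5 cells/mL in 2% FBS medium in upper chamber; lower chamber medium with 1µM compound and EGF 100ng/ml; 24 h. Invaded cells on filter underside fixed, crystal-violet stained, counted in six random fields at 20×, dye dissolved in 0.1% SDS read at 540nm; triplicate chambers.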

[20] = target: Epidermal growth factor receptor (Homo sapiens) (UniProt P00533); assay: Inhibition of EGF-induced EGFR phosphorylation at Tyr1045 in human MDA-MB-231 cells at 1 uM by ELISA; assay type: cell-based

Sequence of Epidermal growth factor receptor (Homo sapiens) (P00533 whole entry): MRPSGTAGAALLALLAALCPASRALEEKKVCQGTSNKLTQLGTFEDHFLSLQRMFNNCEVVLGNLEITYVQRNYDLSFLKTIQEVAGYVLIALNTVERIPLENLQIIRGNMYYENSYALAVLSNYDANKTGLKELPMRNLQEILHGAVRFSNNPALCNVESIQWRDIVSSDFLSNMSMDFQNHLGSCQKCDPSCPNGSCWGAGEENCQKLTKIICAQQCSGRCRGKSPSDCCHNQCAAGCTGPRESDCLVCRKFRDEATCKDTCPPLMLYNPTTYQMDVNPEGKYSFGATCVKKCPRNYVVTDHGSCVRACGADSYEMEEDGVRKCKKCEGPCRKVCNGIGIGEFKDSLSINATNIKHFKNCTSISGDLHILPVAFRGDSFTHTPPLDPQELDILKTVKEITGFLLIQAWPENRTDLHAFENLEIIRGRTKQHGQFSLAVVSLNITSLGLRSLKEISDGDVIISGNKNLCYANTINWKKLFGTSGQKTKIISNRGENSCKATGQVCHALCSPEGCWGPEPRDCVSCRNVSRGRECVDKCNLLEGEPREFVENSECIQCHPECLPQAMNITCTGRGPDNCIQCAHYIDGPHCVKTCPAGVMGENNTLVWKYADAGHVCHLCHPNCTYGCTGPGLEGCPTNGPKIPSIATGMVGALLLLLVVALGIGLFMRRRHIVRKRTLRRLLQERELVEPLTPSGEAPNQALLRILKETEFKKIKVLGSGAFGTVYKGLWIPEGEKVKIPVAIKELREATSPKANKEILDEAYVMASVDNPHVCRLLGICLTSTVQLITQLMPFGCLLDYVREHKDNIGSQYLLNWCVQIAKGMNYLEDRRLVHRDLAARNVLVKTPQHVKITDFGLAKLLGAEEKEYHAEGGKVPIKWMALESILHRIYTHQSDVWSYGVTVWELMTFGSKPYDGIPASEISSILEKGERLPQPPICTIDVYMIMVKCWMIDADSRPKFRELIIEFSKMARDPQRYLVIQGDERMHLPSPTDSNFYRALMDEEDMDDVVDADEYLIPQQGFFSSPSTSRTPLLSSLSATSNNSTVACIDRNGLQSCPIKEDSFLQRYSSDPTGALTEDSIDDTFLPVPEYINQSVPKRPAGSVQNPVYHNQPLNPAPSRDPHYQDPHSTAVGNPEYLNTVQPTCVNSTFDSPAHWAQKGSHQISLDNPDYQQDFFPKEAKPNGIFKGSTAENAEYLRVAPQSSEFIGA
Sequence of Focal adhesion kinase 1 (Homo sapiens) (Q05397 2-1052 limits assumed): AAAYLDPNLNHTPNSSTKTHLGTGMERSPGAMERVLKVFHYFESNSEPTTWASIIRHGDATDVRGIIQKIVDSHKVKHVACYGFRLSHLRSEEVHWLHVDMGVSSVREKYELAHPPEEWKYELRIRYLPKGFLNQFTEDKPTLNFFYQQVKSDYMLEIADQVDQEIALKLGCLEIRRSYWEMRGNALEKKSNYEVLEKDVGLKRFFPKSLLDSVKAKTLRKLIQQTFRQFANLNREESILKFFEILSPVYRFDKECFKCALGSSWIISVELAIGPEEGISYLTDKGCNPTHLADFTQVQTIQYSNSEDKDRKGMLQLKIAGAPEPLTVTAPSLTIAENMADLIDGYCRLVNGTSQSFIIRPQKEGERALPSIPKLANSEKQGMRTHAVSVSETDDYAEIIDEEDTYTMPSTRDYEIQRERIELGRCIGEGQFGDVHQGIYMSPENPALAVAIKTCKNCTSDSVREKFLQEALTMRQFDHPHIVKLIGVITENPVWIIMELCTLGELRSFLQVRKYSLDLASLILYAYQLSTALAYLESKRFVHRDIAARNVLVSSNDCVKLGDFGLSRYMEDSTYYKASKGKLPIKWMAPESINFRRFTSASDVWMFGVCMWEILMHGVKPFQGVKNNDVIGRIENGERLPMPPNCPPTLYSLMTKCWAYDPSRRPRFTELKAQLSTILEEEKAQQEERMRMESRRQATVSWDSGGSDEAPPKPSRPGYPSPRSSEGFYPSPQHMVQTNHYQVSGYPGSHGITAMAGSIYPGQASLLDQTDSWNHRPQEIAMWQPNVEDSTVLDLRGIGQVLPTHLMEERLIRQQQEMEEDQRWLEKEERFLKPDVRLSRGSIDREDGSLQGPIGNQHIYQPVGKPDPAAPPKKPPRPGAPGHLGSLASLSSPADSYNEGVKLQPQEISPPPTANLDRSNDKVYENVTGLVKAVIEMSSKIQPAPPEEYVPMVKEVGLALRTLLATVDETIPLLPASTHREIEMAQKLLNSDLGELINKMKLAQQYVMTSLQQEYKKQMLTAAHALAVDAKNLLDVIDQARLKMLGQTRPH
Sequence of ETS domain-containing protein Elk-1 (Homo sapiens) (P19419 whole entry, the tested form may be a part): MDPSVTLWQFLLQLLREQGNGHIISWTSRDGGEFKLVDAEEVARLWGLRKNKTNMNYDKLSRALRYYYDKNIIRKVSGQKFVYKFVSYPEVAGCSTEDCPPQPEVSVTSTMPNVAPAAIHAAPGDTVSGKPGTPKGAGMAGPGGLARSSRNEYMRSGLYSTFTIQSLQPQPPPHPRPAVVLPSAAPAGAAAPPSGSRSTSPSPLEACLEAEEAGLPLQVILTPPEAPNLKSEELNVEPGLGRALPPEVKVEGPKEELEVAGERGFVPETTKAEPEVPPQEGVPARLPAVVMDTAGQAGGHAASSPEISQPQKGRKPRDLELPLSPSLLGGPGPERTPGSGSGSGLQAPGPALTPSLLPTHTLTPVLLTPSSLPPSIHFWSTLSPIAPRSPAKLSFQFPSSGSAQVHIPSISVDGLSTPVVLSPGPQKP
Sequence of High affinity 3',5'-cyclic-AMP phosphodiesterase 7A (Homo sapiens) (Q13946 whole entry, canonical isoform): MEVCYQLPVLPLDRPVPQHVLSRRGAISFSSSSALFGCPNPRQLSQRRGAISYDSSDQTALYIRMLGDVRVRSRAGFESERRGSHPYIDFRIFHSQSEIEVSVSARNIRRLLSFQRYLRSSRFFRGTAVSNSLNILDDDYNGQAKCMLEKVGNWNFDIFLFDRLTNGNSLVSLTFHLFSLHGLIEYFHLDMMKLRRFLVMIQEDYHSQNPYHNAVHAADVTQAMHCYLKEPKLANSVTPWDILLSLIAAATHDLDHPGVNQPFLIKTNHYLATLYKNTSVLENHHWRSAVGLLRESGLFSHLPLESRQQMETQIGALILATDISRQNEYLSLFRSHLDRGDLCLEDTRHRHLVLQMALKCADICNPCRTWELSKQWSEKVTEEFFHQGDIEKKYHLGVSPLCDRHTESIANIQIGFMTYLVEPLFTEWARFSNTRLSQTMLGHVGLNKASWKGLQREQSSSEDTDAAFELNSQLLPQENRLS
Sequence of Platelet-derived growth factor receptor beta (Homo sapiens) (P09619 whole entry): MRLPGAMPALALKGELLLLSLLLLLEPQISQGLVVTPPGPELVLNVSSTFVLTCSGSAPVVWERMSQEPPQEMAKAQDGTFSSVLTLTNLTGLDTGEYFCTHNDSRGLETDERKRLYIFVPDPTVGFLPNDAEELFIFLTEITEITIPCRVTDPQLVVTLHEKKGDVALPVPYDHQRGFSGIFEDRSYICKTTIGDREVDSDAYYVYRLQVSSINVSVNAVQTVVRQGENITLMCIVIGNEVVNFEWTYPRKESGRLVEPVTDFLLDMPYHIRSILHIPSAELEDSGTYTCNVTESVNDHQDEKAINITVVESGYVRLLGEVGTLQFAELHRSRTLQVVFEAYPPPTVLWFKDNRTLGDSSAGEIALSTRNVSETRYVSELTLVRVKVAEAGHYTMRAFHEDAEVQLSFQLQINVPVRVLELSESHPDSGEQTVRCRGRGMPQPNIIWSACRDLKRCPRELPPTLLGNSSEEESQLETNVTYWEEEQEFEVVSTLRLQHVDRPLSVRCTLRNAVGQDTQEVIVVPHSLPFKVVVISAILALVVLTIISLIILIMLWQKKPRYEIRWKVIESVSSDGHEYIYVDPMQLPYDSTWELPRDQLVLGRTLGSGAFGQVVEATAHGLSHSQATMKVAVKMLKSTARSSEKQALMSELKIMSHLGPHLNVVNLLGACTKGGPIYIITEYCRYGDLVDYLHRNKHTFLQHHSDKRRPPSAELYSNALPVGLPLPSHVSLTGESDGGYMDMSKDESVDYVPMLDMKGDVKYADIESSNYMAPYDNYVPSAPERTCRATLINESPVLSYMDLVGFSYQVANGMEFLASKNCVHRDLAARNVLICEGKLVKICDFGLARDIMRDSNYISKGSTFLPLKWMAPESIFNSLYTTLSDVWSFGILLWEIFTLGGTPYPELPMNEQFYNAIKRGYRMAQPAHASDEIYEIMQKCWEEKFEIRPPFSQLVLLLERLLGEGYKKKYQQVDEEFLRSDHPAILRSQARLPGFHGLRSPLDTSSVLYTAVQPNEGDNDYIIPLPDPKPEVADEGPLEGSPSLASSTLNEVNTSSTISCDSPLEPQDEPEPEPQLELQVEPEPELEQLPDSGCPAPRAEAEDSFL
Sequence of Dual specificity calcium/calmodulin-dependent 3',5'-cyclic nucleotide phosphodiesterase 1A (Homo sapiens) (P54750 whole entry): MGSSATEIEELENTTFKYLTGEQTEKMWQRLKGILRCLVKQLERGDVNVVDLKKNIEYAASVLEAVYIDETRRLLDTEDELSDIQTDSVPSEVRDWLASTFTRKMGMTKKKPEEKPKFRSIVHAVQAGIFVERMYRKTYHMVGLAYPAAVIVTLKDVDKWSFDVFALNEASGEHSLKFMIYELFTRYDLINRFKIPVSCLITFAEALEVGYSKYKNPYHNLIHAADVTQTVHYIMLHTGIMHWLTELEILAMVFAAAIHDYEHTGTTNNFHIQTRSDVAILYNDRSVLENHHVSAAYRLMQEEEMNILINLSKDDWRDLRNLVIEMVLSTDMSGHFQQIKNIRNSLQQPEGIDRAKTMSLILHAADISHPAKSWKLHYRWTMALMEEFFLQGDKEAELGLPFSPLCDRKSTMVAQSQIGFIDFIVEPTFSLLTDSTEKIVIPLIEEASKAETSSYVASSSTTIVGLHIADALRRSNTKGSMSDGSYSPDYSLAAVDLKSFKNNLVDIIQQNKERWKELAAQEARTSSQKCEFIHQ

CCN(CC)CCO/N=C(\c1ccc(SC)cc1)c1cccc2ccccc12.O=C(O)C(=O)O
EC50 (HeLa): 7.5 µM | Activity (MDA-MB-231 [1]): 13.65% | Activity (MCF7 [2]): 11.48%

CCN(CC)CCO/N=C(\c1ccc(SC)cc1)c1cccc2ccccc12
inhibition [3]: inactive | inhibition [4]: Active | inhibition [5]: Active | inhibition [6]: Active | inhibition [7]: inactive | Activity (MDA-MB-231 [8]): Active | inhibition [9]: Active | inhibition [10]: Active | inhibition [11]: inactive | inhibition [12]: inactive | Activity (MCF7 [13]): Active | inhibition [14]: Active | Activity (MCF7 [15]): Active | inhibition [16]: inactive | inhibition [17]: inactive | Activity (MDA-MB-231 [18]): inactive | inhibition (MDA-MB-231 [19]): Active | inhibition [20]: Active
